Results gathered from unrelated publications.
Protocols differ between the studies behind these lines.
OPRK1: Kappa-type opioid receptor (OPRK1, Homo sapiens, UniProt P41145)
HTR2A: 5-hydroxytryptamine receptor 2A (HTR2A, Homo sapiens, UniProt P28223)
SIGMAR1: Sigma non-opioid intracellular receptor 1 (SIGMAR1, Homo sapiens, UniProt Q99720)
PPO3: PPO3 (Agaricus bisporus, UniProt C7FF04)
SPHK1: Sphingosine kinase 1 (SPHK1, Homo sapiens, UniProt Q9NYA1)

SMILES | target | assay | setting | Ki [µM]
CNC(=O)[C@@]12C[C@@H]1[C@@H](n1cnc3c(NCc4cccc(Cl)c4)nc(Cl)nc31)[C@H](O)[C@@H]2O | OPRK1 | cell-free assay |  | > 10
CCCc1nc2c(C)cc(-c3nc4ccccc4n3C)cc2n1Cc1ccc(-c2ccccc2C(=O)O)cc1 | Hepatic sodium/bile acid cotransporter (SLC10A1, Homo sapiens, UniProt Q14973) | transporter uptake, inhibitor |  | 60
Cc1nc2n(c(=O)c1CCN1CCC(C(=O)c3ccc(F)cc3)CC1)CCCC2 | HTR2A | ligand displacement, radioligand | cell membranes | 0.00302
COc1ccccc1N1CCN(C/C=C/CNC(=O)c2cc3cc(OCCOCCF)ccc3[nH]2)CC1 | SIGMAR1 | cell-free assay |  | > 10
CCCC[C@H](NC(=O)[C@H](C)c1c(C)[nH]c2ccc(O)cc12)c1ncc(-c2cc3ccccc3nc2OC)[nH]1 | Cannabinoid receptor 1 (CNR1, Homo sapiens, UniProt P21554) | cell-free assay |  | 7.28
Cc1ccc(C(C)C)cc1NC(=O)COC(=O)c1ccc(O)cc1O | PPO3 | enzyme activity, inhibitor |  | 0.188
Nc1nc(N)c(N=Nc2ccccc2[N+](=O)[O-])c(N)n1 | PPO3 | enzyme activity, inhibitor |  | 5.66
O[C@@H]1[C@H](O)[C@@H]2C[C@@H]2[C@H]1n1cnc2c(NCC(c3ccccc3)c3ccccc3)nc(C#Cc3ccccc3)nc21 | OPRK1 | cell-free assay |  | > 10
O=C1c2ccccc2CCN1CCCCN1CCN(c2cccc(Cl)c2Cl)CC1 | HTR2A | ligand displacement, radioligand |  | 0.039
COc1ccc2c(ccn2CCCCN2CCc3cc(OC)c(OC)cc3C2)c1 | SIGMAR1 | ligand displacement, radioligand | cell membranes | 0.45
CC1Cc2ccccc2N1C(=O)NCCCCN(C)[C@@H]1Cc2cccc3[nH]c(=O)n(c23)C1 (mixture of isomers) | HTR2A | ligand displacement, radioligand |  | 3.09
CCCn1nc(C(=O)N2CCCCC2)c2c1CCC(NCCCNC)C2 (centres unmarked) | SIGMAR1 | ligand displacement, radioligand |  | > 10
CCOC(=O)[C@@]12C[C@@H]1[C@@H](n1cnc3c(NC)nc(C#Cc4ccc(Cl)s4)cc31)[C@H](O)[C@@H]2O | OPRK1 | cell-free assay |  | > 10
Cc1cccc(CN2CCCC(C(=O)NCCc3cccnc3)CC2)n1 (centres unmarked) | OPRK1 | cell-free assay |  | > 10
CCCn1nc(C(=O)N2CCCCC2)c2c1CCC(NCc1ccc(S(N)(=O)=O)cc1)C2 (centres unmarked) | SIGMAR1 | ligand displacement, radioligand |  | > 10
CNC(=O)[C@@]12C[C@@H]1[C@@H](n1cnc3c(NCCC(F)(F)F)nc(C#Cc4ccc(Cl)s4)nc31)[C@H](O)[C@@H]2O | OPRK1 | cell-free assay |  | > 10
[H]/N=C(\N)N1CCC[C@H]1c1nc(-c2ccc(OCC=Cc3ccc(C(F)(F)F)cc3)c(C(F)(F)F)c2)no1 | SPHK1 | enzyme activity, inhibitor |  | 12
CNC(=O)[C@H]1O[C@@H](n2cnc3c(NC)nc(C#Cc4ccc(Cl)s4)nc32)[C@H](O)[C@@H]1O | OPRK1 | cell-free assay |  | > 10
CCNC(=O)[C@H]1O[C@@H](n2cnc3c(N)nc(NN=CC4CCC=CO4)nc32)[C@H](O)[C@@H]1O (some centres unmarked) | Adenosine receptor A2a (ADORA2A, Homo sapiens, UniProt P29274) | ligand displacement, radioligand |  | 0.00664
O[C@H]1[C@H](n2cnc3c(NC(C4CCCCC4)C4CCCCC4)nc(Cl)nc32)[C@H]2C[C@@]2(CF)[C@H]1O | HTR2A | ligand displacement, radioligand |  | 7
CC(=O)Nc1ccc(N=Nc2c(N)nc(N)nc2Cl)cc1 | PPO3 | enzyme activity, inhibitor |  | 7.84
CCCn1nc(C(=O)N2CCCCC2)c2c1CCC(NCC1CCOCC1)C2 (centres unmarked) | SIGMAR1 | ligand displacement, radioligand |  | > 10
CCCc1ccc(CCc2ccc(-c3noc([C@@H]4CCCN4C(=N)N)n3)cc2C(F)(F)F)cc1 | SPHK1 | enzyme activity, inhibitor |  | 17
O[C@@H]1[C@H](O)[C@@H]2C[C@@H]2[C@H]1n1cnc2c(NCCc3ccccc3)nc(C#Cc3ccccc3Cl)nc21 | OPRK1 | cell-free assay |  | > 10
COc1ccc(N=Nc2c(N)nc(N)nc2Cl)cc1 | PPO3 | enzyme activity, inhibitor |  | 7.05
CCNc1nc(C#Cc2ccccc2)nc2c1ncn2[C@H]1[C@H](O)[C@H](O)[C@@H]2C[C@@H]21 | OPRK1 | cell-free assay |  | > 10
CCCn1nc(C(=O)N2CCCCC2)c2c1CCC(N1CCc3ccccc3C1)C2 (centres unmarked) | SIGMAR1 | ligand displacement, radioligand |  | > 10
CNC(=O)[C@@]12C[C@@H]1[C@@H](n1cnc3c(NCc4cccc(Cl)c4)nc(C#Cc4ccccc4Cl)nc31)[C@H](O)[C@@H]2O | OPRK1 | cell-free assay |  | > 10
Cc1nc2n(c(=O)c1CCN)CCCC2 | HTR2A | ligand displacement, radioligand | cell membranes | > 10
